Assay outcomes from PubChem BioAssay.
proCasp3 act = activates human procaspase-3. P42574. recombinant procaspase-3 D3A, Ac-DEVD-pNA absorbance 405 nm. activation, % at 8.5 µM. hit rate 0.11% among 330,000;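 active = activation above the mean of all tested compounds plus 3 SD, cut at about 21% in these data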;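 note: 0% = DMSO alone and 100% = DMSO wells spiked with extra 5 µM PC-3 D3A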
Target sequence (P42574 whole entry D9A/D28A/D175A): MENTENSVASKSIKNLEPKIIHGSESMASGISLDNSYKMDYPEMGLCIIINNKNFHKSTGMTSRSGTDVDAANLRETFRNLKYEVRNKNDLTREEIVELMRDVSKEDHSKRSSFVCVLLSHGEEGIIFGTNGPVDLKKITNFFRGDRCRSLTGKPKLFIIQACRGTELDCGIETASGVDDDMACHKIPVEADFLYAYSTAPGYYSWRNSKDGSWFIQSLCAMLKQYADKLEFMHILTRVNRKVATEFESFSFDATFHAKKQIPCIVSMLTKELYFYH
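Assay system: Autoprocessing-dead procaspase-3 D3A mutant enzyme; also added: Ac-DEVD-pNA; doses: one concentration, 8.5 µM nominal, 0.8% DMSO; times: 1 h compound preincubation, 2 h substrate hydrolysis at 25 °C; technique: 405 nm absorbance of p-nitroaniline, reads at 0 and 120 min; measure: % activation between DMSO and enzyme-spiked controls; repeats: single replicate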
LYPLA1 inh = counter-screen for PME1 inhibitors: inhibitors of human LYPLA1. inhibition, % at 5.9 µM. hit rate 0.16% among 320,000. AID 2174. O75608. recombinant LYPLA1, FP-Rh probe fluorescence polarization;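 active = inhibition above the mean of all tested compounds plus 3 SD, set per campaign, cut at about 14% in these data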;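 note: inhibitors block serine hydrolase probe labeling of LYPLA1 so polarization falls; 0% = enzyme with DMSO and 100% = wells lacking LYPLA1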
LYPLA2 counter = blocks human lysophospholipase 2, a PME1 counter-screen. O95372. recombinant LYPLA2, FP-Rh probe fluorescence polarization. inhibition, % at 5.9 µM. hit rate 0.38% among 320,000;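 active = inhibition above the screen-wide mean plus 3 SD, limit set per campaign, cut at about 26% in these data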;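 note: 0% = LYPLA2 with DMSO and 100% = wells lacking LYPLA2 enzyme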
PREPL inh = inhibitors of human prolyl oligopeptidase-like enzyme PREPL. Q4J6C6. AID 2751. recombinant PREPL, fluorescence polarization activity-based probe. inhibition, % at 5.96 µM. hit rate 0.68% among 320,000; in the data active = inhibition above about 43%;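 note: 0% = enzyme with DMSO and 100% = wells lacking enzyme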
procasp7 counter = activates human procaspase-7, counter-screen for procaspase-3 activators; activation, % at 8.5 µM; recombinant procaspase-7, Ac-DEVD-pNA absorbance 405 nm; D23A/D198A/D206A triple mutant, cannot self-cleave; scale: DMSO 0, 5 µM enzyme 100; P55210; hit rate 0.093% among 330,000;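 active = percent activation above the screen-wide mean plus 3 SD, cut at about 25% in these data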
Target sequence (P55210 whole entry D23A/D198A/D206A): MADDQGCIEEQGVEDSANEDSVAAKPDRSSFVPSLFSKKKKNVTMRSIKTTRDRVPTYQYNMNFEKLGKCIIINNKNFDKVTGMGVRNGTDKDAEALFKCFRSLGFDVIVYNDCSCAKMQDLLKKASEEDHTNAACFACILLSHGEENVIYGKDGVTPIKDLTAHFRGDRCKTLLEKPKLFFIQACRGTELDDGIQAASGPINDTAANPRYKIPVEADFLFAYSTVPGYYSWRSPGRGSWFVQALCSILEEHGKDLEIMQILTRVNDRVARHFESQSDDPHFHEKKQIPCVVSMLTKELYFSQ
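System: Procaspase-7 triple mutant (PC-7 D3A); measure: % activation from two-timepoint absorbance difference, scaled to controls; times: 1 h compound preincubation, 2 h substrate cleavage, 25 °C; also added: Ac-DEVD-pNA substrate, 400 µM as added; measured by: Epi-absorbance of released pNA at 405 nm, two timepoints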
LYPLA2 conf = counter-screen for PME1 inhibitors: confirmation of human LYPLA2 inhibitors | shares compounds with LYPLA2 counter | recombinant LYPLA2, FP-Rh probe fluorescence polarization | inhibition, % at 5.9 µM | hit rate 72% among 1,100 | AID 2232;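 active = mean inhibition across replicates above the hit cutoff set in the primary screen, cut at about 26% in these data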;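 note: blocked labeling of the enzyme by serine hydrolase FP-Rh probe lowers polarization; 0% = enzyme with DMSO and 100% = wells lacking LYPLA2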
LYPLA2 ABPP = inhibitors of human LYPLA2; shares compounds with LYPLA2 counter; rhLYPLA2 in mouse brain proteome, gel ABPP FP-Rh; inhibition, % at 20 µM; hit rate 30% among 150; AID 652029;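 active = inhibition of LYPLA2 enzyme probe labeling above about 50%, limit read from the data; inactive = inhibition below that limit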;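 note: loss of FP-Rh probe labeling of the LYPLA2 gel band measured as band density; 0% = DMSO only control band and 100% = blank gel background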
An asterisk follows results filed as active; nt = not tested or not shown. The list is not random: actives were taken first. Their share in the collection is about 1.1%.

SMILES	proCasp3 act	LYPLA1 inh	LYPLA2 counter	PREPL inh	procasp7 counter	LYPLA2 conf	others
O=C(c1cc(COc2ccc(F)cc2F)on1)N1C[C@H]2CC[C@H]1C2	0	2	27*	15	-10	1
Fc1ccccc1COc1ccc(/C=N/n2cnnc2)cc1	4	4	26*	38	-15	12
O=C(c1ccc(Cn2c(=O)[nH]c3ccccc3c2=O)cc1)N1CCN(c2ccccc2)CC1	10	8	35*	-74	2	28*
O=C(O)c1ccc(/C=N/Nc2nc3ccccc3[nH]2)cc1	-3	3	-5	9	6	nt
CCOc1ccc(N=C2NC(=O)S/C2=C\c2ccc(Cl)cc2)cc1	-12	-3	-2	4	-2	nt
O=C1c2c(O)cc(O)cc2O[C@H](c2ccc(O)c(O)c2)[C@@H]1O	8	-2	29*	10	-17	39*
CCc1ccc(OCC(O)CN2CCC(CN3C(=O)c4cccc5cccc(c45)C3=O)CC2)cc1 (stereo not drawn)	-6	-3	29*	-20	-3	29*
O=C(NC(=S)N1CCN(c2ccc(C(F)(F)F)cc2[N+](=O)[O-])CC1)c1cccs1	-17	-1	36*	4	-9	30*
COc1ccc(OCc2nnc(SCC(=O)NC3CC4CCC3C4)o2)cc1 (stereo not drawn)	5	-2	-6	14	-5	nt
COc1ccc(N2CCN(C(=O)c3ccc(S(=O)(=O)NCc4ccco4)cc3)CC2)cc1	-1	-4	32*	14	8	38*
Cc1ccc(NC(=O)CN2CCN(Cc3ccccc3)CC2)cc1F	3	-1	-1	-26	-5	nt
O=C(COC(=O)CCc1nc2ccccc2c(=O)[nH]1)Nc1ccccc1OC(F)F	5	-2	1	3	-4	nt
Cc1c(C(=O)Oc2ccc(F)cc2)sc2ncn(Cc3cccc(F)c3)c(=O)c12	10	4	35*	16	-4	30*
Cc1cccc(N=Nc2cnc(N)s2)c1	-5	3	5	13	-25	nt
Cc1cc(C)c(S(=O)(=O)/N=C2/C=C(Sc3ncn[nH]3)C(=O)c3ccccc32)cc1C	-21	2	36*	15	-23	33*
COc1cccc(N2CCN(C(=O)c3ccc(CSc4nc5ccncc5[nH]4)cc3)CC2)c1	5	3	31*	10	8	22
COc1ccc(NC(=O)c2sc3nc(C)cc(C)c3c2N)cc1	-45	4	2	-1	-24	nt
COCCn1c(=NC(=O)C2COc3ccccc3O2)sc2cc(S(N)(=O)=O)ccc21 (stereo not drawn)	1	-4	-8	14	-6	nt
O=C(Nc1cccs1)Nc1c(F)c(F)c(F)c(F)c1F	-1	4	29*	12	-1	30*
COc1ccc(N2CCN(C(=O)CSc3nc4[nH]ncc4c(=O)n3-c3cccc4ccccc34)CC2)cc1	1	2	34*	0	5	30*
NCCCC[C@@H]1NC(=O)[C@H](CCC(=O)O)NC(=O)c2cc([N+](=O)[O-])cc(I)c2SC[C@@H](C(=O)NCC(N)=O)NC1=O	-3	0	1	7	0	nt
CCOc1cc(C(c2c(C)[nH][nH]c2=O)c2c(C)[nH][nH]c2=O)ccc1OCc1ccc([N+](=O)[O-])cc1	2	2	7	9	-4	nt
O=C(Nc1nc2n(n1)C(c1ccc(F)cc1)CC(c1ccccc1)N2)c1ccco1 (stereo not drawn)	-4	0	-4	21	-5	nt
COc1ccc(-c2ccnc3c(Br)c(C)nn23)cc1	2	-2	-6	9	-10	nt
COC(=O)c1ccc(CNC(=O)c2cc(COc3cncc(Cl)c3)on2)cc1	5	1	35*	-3	-3	35*
SMILES	proCasp3 act	LYPLA1 inh	LYPLA2 counter	PREPL inh	procasp7 counter	LYPLA2 conf	others
COc1ccc(-c2cc3nc4c(c(N5CCC6(CC5)OCCO6)n3n2)CCC4)cc1	-1	-2	5	16	-5	nt
COc1cccc(C(=O)NCC2CCN(c3ccc(S(=O)(=O)N4CCOCC4)cc3)CC2)c1	-1	0	29*	-2	2	20
CCCCC1CCC(c2nc(-c3ccccn3)no2)CC1 (stereo not drawn)	-7	8	29*	-12	11	38*
COc1ccc(N2CCN(Cc3nc(-c4ccccc4)no3)CC2)cc1	6	6	26*	20	0	16
Cc1cccn2c(Nc3ccccc3)c(-c3ccccn3)nc12	-10	5	6	-13	-2	nt
Cc1cccc(Nc2nnc(SC/C(O)=C(\C#N)c3nc4ccccc4[nH]3)s2)c1	-6	-6	-11	31	-5	nt
COc1ccc(N2CCN(C(=O)c3ccc(NS(=O)(=O)c4ccccc4)cc3)CC2)cc1	8	2	37*	5	3	34*
COc1ccccc1NC(=O)C(=O)c1cn(CC(=O)N2CCCC2)c2ccccc12	-5	-4	-5	-14	2	nt
COc1ccc(OCC(=O)Nc2ccc(NC(=O)c3ccccc3Cl)c(OC)c2)cc1	3	-1	36*	18	2	34*
COc1ccc(S(=O)(=O)N(C)CC(=O)N2CCCCCC2)cc1OC	-9	-3	1	18	9	nt
Cc1ccc(-n2c(C)nnc2SCC(=O)N(C)C2CCS(=O)(=O)C2)cc1 (stereo not drawn)	12	-3	-8	-2	15	nt
CCC(=O)Nc1nn(C)c2nc3c(C)cccc3cc12	-3	5	8	19	3	nt
COc1ccc(C2=NOC(COc3ccc4c(C)cc(=O)oc4c3)C2)c(OC)c1 (stereo not drawn)	-4	2	28*	2	-2	24
COC(=O)c1cc(NC(=O)c2ccccc2)c(=O)oc1C	5	-1	27*	0	1	2
